The record followed here is ChEMBL document CHEMBL5046273, “Development of a Novel, Small-Molecule Brain-Penetrant Histone Deacetylase Inhibitor That Enhances Spatial Memory Formation in Mice” (J Med Chem, 2022).

pIC50: −log10 of the molar value. Calls of active or inactive are those of the source. No cut-off for these calls is given here.

The target in data set [1] is T1, Histone deacetylase 2 (Homo sapiens, UniProt Q92769). The experiment in a line: Inhibition of recombinant human full-length HDAC2 incubated for 10 mins by Glo-luminescence assay. The method in brief:
(§1)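 Compounds were serially diluted and incubated with enzyme for 10 min. HDAC-Glo I/II substrate/developer was then added, and luminescence read after 40 min at 23 °C. IC50 from four-parameter fits from two independent titrations, mean ± SD.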

The test system of data set [2] is DU-145. The experiment in a line: Cytotoxicity against human DU-145 cells assessed as reduction in cell viability at 0.00125 to 100 uM incubated for 48 hrs by MTT assay. The class given is functional, cell-based. Particulars: dose 0.00125-100 µM. The procedure, abridged: (§2)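 DU145 cells in DMEM with 10% FBS were seeded at 14 000 cells/well and allowed to adhere for 24 h. Test agents were diluted from 10 mM DMSO stocks (100, 50, 25 µM; 10, 5, 1.25 nM) and applied in triplicate for 48 h at 37 °C, 5% CO2, with DMSO as vehicle. Read-out was 250 µg/mL MTT for 4 h, DMSO solubilization, and A570 with 690 nm reference. Values normalized to DMSO.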
A general note: Tetrazolium dyes change colour on reduction, which living cells bring about.

In data set [3] the target is T1, Histone deacetylase 2. The experiment in a line: Inhibition of recombinant human full-length HDAC2 preincubated for 20 mins with DTT followed by enzyme addition and measured after 10 mins by Glo-luminescence assay. The method in brief: as §1
In data set [4] the target is Histone deacetylase 1 (Homo sapiens, UniProt Q13547). The experiment in a line: Inhibition of HDAC1 in human DU-145 cells assessed as increase in histone H3 acetylation after 24 hrs by immunofluorescence microscopy. The class given is cell-based.
Chain of Histone deacetylase 1 (Q13547 whole entry): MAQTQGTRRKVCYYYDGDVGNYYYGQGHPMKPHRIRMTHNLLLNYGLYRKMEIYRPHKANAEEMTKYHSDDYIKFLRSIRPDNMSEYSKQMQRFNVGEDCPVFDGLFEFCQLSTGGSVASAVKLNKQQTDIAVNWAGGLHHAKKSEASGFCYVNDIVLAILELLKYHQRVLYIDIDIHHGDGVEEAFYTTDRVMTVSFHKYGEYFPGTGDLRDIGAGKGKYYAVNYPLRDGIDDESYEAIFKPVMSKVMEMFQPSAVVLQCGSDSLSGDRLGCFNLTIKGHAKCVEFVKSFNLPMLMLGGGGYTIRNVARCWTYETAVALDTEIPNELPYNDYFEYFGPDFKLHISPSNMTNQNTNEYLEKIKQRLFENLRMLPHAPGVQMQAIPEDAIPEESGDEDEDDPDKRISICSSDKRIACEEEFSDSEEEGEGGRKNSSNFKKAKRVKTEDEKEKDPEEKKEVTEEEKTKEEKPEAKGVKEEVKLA
In data set [5] the target is Histone deacetylase (Homo sapiens) (UniProt Q13547+O15379+Q9UBN7+Q92769+Q9UQL6+Q8WUI4+Q9BY41+Q96DB2+P56524+Q9UKV0+Q969S8). To be noted: DU-145, dose 10.0 nM, time 24.0 hrs.
The subject of data set [6] is DU-145. The experiment in a line: Cytotoxicity against human DU-145 cells assessed as reduction in cell viability at 5 to 10 nM incubated for 48 hrs by MTT assay. The class given is functional, cell-based. Particulars: dose 5-10 nM. The method in brief:
as §2

Data set [7] in a line: Toxicity in ip dosed BALB/c mouse assessed as maximum tolerated dose measured after 2 weeks. To be noted: BALB/c, in vivo. The class given is organism-based. The procedure, abridged: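 Healthy BALB/c mice, compound in 20% DMSO/saline, single i.p. dose. One mouse each at 200, 100 and 50 mg/kg, then 25, 12.5 and 6.25 mg/kg if needed, repeated until a tolerated dose was found. Last test repeated once. Mice weighed daily for 8 days; euthanized at >20% weight loss or overt toxicity. Morbidity/mortality followed over 2 weeks; triplicate experiments.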

T1 sequence (Q92769 whole entry): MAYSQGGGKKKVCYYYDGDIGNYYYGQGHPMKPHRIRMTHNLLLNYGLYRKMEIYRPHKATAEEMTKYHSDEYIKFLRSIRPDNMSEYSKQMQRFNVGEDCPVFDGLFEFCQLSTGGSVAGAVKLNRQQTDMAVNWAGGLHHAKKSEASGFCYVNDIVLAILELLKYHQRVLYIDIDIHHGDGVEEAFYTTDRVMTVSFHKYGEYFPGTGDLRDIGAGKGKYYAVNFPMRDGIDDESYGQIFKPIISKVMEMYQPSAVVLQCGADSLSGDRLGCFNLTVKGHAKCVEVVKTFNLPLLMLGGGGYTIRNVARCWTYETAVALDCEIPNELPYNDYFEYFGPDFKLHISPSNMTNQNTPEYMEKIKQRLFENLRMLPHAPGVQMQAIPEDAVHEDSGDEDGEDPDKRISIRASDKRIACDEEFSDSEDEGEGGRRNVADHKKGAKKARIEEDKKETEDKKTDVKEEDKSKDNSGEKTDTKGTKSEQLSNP

Consider `CC(C)(C)NC(=O)CC(O)/C=C/CCSSCC/C=C/C(O)CC(=O)NC(C)(C)C` (stereo unspecified), for which the pIC50 (in general, −log10 of the IC50, conventionally taken in molar units) in data set [1] is under 4.00; in data set [3], 4.74. Also, in data set [2], the outcome was inactive.
The matching figures for `O=C(CC(O)/C=C/CCSSCC/C=C/C(O)CC(=O)Nc1ccccc1)Nc1ccccc1` (stereo unspecified): 3.98, 4.60 and “inactive”.
On to `CCCC[C@@H](NC(=O)CC(O)/C=C/CCSSCC/C=C/C(O)CC(=O)N[C@H](CCCC)C(=O)OC)C(=O)OC` (stereo partly specified), for which the negative logarithm of the IC50 (pIC50) is 3.55 in data set [1] and 4.77 in data set [3].
The matching figures for `CCCC[C@@H](NC(=O)CC(O)/C=C/CCSSCC/C=C/C(O)CC(=O)N[C@H](CCCC)C(=O)O)C(=O)O` (stereo partly specified): 3.85 and 4.96.
Consider `C/C=C1\NC(=O)[C@H]2CSSCC/C=C/[C@H](CC(=O)N[C@H](C(C)C)C(=O)N2)OC(=O)[C@H](C(C)C)NC1=O` [ROMIDEPSIN], for which the pIC50 in data set [4] is 8.85. For the same molecule, in data set [5], the inhibition entry was “Active”. Also, the result in data set [6] was Active. Moreover, in data set [7], the MTD (usually the highest dose tested that stayed within the study's limit of toxicity) at 336 h was over 200 mg/kg.
Turning to `O=C(O)CC(O)/C=C/CCSSCC/C=C/C(O)CC(=O)O` (stereo unspecified), the pIC50 in data set [1] is 3.85; in data set [3], 4.55.
